Test results published in ChEMBL document CHEMBL1134630, “Synthesis, DNA cross-linking activity, and cytotoxicity of dimeric mitomycins” (J Med Chem, 2001).
Converted amounts (≈) assume the structure as drawn.

How the values were obtained:
[1] = system: A549; experiment: in vitro anticancer activity against cultured A549 human tumor(lung) cell line; type: functional, cell-based
Outline: (§1)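 Human tumour cell lines grown in RPMI-1640 with 25 mM HEPES, 2% NaHCO3, 10% fetal bovine serum and 100 μg/mL kanamycin at 37 °C under 5% CO2. Cells had 3 days of continuous compound exposure in 96-well plates. Fixed with 10% TCA and stained with 0.4% sulforhodamine B; dye dissolved in 20 mM Tris pH 8.0 and read at 562 nm. Treatments run in duplicate. IC50 interpolated from fitted dose-response curves.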

[2] = system: U-87 MG; experiment: in vitro anticancer activity against cultured U87MG (glioblastoma) human tumor cell line; type: functional, cell-based, U-87MG ATCC; outline: as §1
[3] = system: HCT-8; experiment: in vitro inhibition of tumor cell growth in cultured HCT-8 human tumor cell line; type: functional, cell-based; outline: as §1
[4] = system: KB; experiment: in vitro anticancer activity against cultured KB(epidermoid) human tumor cell line; type: functional, cell-based; outline: as §1
[5] = system: MCF7; experiment: in vitro inhibition of tumor cell growth in cultured MCF-7 human tumor cell line; type: functional, cell-based; outline: as §1
[6] = system: PC-3; experiment: in vitro inhibition of tumor cell growth in cultured PC-3 human tumor cell line; type: functional, cell-based; outline: as §1
[7] = system: HepG2; experiment: in vitro inhibition of tumor cell growth in cultured HepG2 human tumor cell line; type: functional, cell-based; outline: as §1
[8] = Mean IC50 for all seven tumor cell lines was determined; type: functional; outline: as §1
[9] = system: A549; experiment: in vitro inhibition of tumor cell growth in cultured A549 human tumor cell line; type: functional, cell-based; outline: as §1
[10] = system: KB; experiment: in vitro inhibition of tumor cell growth in cultured KB human tumor cell line; type: functional, cell-based; outline: as §1
[11] = system: U-87 MG; experiment: in vitro inhibition of tumor cell growth in cultured U87MG human tumor cell line; type: functional, cell-based, U-87MG ATCC; outline: as §1

SMILES: CO[C@@]12[C@H](COC(N)=O)C3=C(C(=O)C(C)=C(NCCOCCNC4=C(C)C(=O)C5=C(C4=O)[C@@H](COC(N)=O)[C@@]4(OC)[C@H]6NC6CN54)C3=O)N1CC1N[C@@H]12 (stereo partly specified)
- IC50 [1]: > 10 µg/mL
- IC50 [2]: > 10 µg/mL

SMILES: CO[C@@]12[C@H](COC(N)=O)C3=C(C(=O)C(C)=C(N)C3=O)N1C[C@@H]1N[C@@H]12 [MITOMYCIN]
- IC50 [1]: 0.08 µg/mL (≈ 0.239 µM)
- IC50 [3]: 0.15 µg/mL (≈ 0.449 µM)
- IC50 [4]: 0.1 µg/mL (≈ 0.299 µM)
- IC50 [5]: 0.45 µg/mL (≈ 1.35 µM)
- IC50 [6]: 1.55 µg/mL (≈ 4.64 µM)
- IC50 [2]: 0.97 µg/mL (≈ 2.9 µM)
- IC50 [7]: 0.36 µg/mL (≈ 1.08 µM)
- Mean IC50 [8]: 0.63 µg/mL

SMILES: CO[C@@]12[C@H](COC(N)=O)C3=C(C(=O)C(C)=C(N)C3=O)N1C[C@H]1[C@@H]2N1C(=O)CCCC(=O)N1[C@H]2[C@@H]1CN1C3=C(C(=O)C(N)=C(C)C3=O)[C@@H](COC(N)=O)[C@@]21OC
- IC50 [1]: 0.67 µg/mL (≈ 0.876 µM)
- IC50 [4]: > 1 µg/mL
- IC50 [2]: > 1 µg/mL

SMILES: CO[C@@]12[C@H](COC(N)=O)C3=C(C(=O)C(C)=C(NCCNCCNC4=C(C)C(=O)C5=C(C4=O)[C@@H](COC(N)=O)[C@@]4(OC)[C@H]6NC6CN54)C3=O)N1CC1N[C@@H]12 (stereo partly specified)
- IC50 [1]: > 1 µg/mL
- IC50 [4]: 0.98 µg/mL (≈ 1.33 µM)
- IC50 [2]: > 1 µg/mL

SMILES: CO[C@@]12[C@H](COC(N)=O)C3=C(C(=O)C(C)=C(NCc4ccc(CNC5=C(C)C(=O)C6=C(C5=O)[C@@H](COC(N)=O)[C@@]5(OC)[C@H]7NC7CN65)cc4)C3=O)N1CC1N[C@@H]12 (stereo partly specified)
- IC50 [1]: > 1 µg/mL
- IC50 [4]: > 1 µg/mL
- IC50 [2]: > 1 µg/mL

SMILES: CO[C@@]12[C@H](COC(N)=O)C3=C(C(=O)C(C)=C(N)C3=O)N1C[C@H]1[C@@H]2N1C(=O)CCCCC(=O)N1[C@@H]2CN3C4=C(C(=O)C(N)=C(C)C4=O)[C@H](COC(N)=O)[C@]3(OC)[C@@H]21
- IC50 [1]: 0.76 µg/mL (≈ 0.976 µM)
- IC50 [4]: > 1 µg/mL
- IC50 [2]: > 1 µg/mL

SMILES: CO[C@@]12[C@H](COC(N)=O)C3=C(C(=O)C(C)=C(N)C3=O)N1C[C@H]1[C@@H]2N1C(=O)CCCCCC(=O)N1[C@H]2[C@@H]1CN1C3=C(C(=O)C(N)=C(C)C3=O)[C@@H](COC(N)=O)[C@@]21OC
- IC50 [1]: 0.68 µg/mL (≈ 0.858 µM)
- IC50 [4]: > 1 µg/mL
- IC50 [2]: > 1 µg/mL

SMILES: CO[C@@]12[C@H](COC(N)=O)C3=C(C(=O)C(C)=C(Nc4ccc(CCc5ccc(NC6=C(C)C(=O)C7=C(C6=O)[C@@H](COC(N)=O)[C@@]6(OC)[C@H]8NC8CN76)cc5)cc4)C3=O)N1CC1N[C@@H]12 (stereo partly specified)
- IC50 [1]: 0.095 µg/mL (≈ 0.112 µM)
- IC50 [3]: 0.11 µg/mL (≈ 0.13 µM)
- IC50 [4]: 0.215 µg/mL (≈ 0.254 µM)
- IC50 [5]: 0.21 µg/mL (≈ 0.248 µM)
- IC50 [6]: 0.2 µg/mL (≈ 0.236 µM)
- IC50 [2]: 0.51 µg/mL (≈ 0.602 µM)
- IC50 [7]: 0.16 µg/mL (≈ 0.189 µM)
- Mean IC50 [8]: 0.2 µg/mL

SMILES: CO[C@@]12[C@H](COC(N)=O)C3=C(C(=O)C(C)=C(NCCCNCCCNC4=C(C)C(=O)C5=C(C4=O)[C@@H](COC(N)=O)[C@@]4(OC)[C@H]6NC6CN54)C3=O)N1CC1N[C@@H]12 (stereo partly specified)
- IC50 [1]: > 1 µg/mL
- IC50 [4]: > 1 µg/mL
- IC50 [2]: > 1 µg/mL

SMILES: COC1=C(C)C(=O)C2=C(C1=O)[C@@H](COC(N)=O)[C@@]1(OC)[C@H]3N[C@H]3CN21 [MITOMYCIN A]
- IC50 [1]: 0.006 µg/mL (≈ 0.0172 µM)
- IC50 [3]: 0.006 µg/mL (≈ 0.0172 µM)
- IC50 [4]: 0.008 µg/mL (≈ 0.0229 µM)
- IC50 [5]: 0.045 µg/mL (≈ 0.129 µM)
- IC50 [6]: 0.02 µg/mL (≈ 0.0573 µM)
- IC50 [2]: 0.009 µg/mL (≈ 0.0258 µM)
- IC50 [7]: 0.008 µg/mL (≈ 0.0229 µM)
- Mean IC50 [8]: 0.014 µg/mL

SMILES: CO[C@@]12[C@H](COC(N)=O)C3=C(C(=O)C(C)=C(NCCCOCCCNC4=C(C)C(=O)C5=C(C4=O)[C@@H](COC(N)=O)[C@@]4(OC)[C@H]6NC6CN54)C3=O)N1CC1N[C@@H]12 (stereo partly specified)
- IC50 [1]: > 10 µg/mL
- IC50 [4]: > 1 µg/mL
- IC50 [2]: > 1 µg/mL

SMILES: CO[C@@]12[C@H](COC(N)=O)C3=C(C(=O)C(C)=C(Nc4ccccc4)C3=O)N1C[C@@H]1N[C@@H]12
- IC50 [9]: 0.02 µg/mL (≈ 0.0487 µM)
- IC50 [3]: 0.004 µg/mL (≈ 0.00975 µM)
- IC50 [10]: 0.13 µg/mL (≈ 0.317 µM)
- IC50 [5]: 0.06 µg/mL (≈ 0.146 µM)
- IC50 [6]: 0.11 µg/mL (≈ 0.268 µM)
- IC50 [11]: 0.26 µg/mL (≈ 0.633 µM)
- IC50 [7]: 0.05 µg/mL (≈ 0.122 µM)
- Mean IC50 [8]: 0.09 µg/mL

SMILES: CO[C@@]12[C@H](COC(N)=O)C3=C(C(=O)C(C)=C(Nc4ccc(Oc5ccc(NC6=C(C)C(=O)C7=C(C6=O)[C@@H](COC(N)=O)[C@@]6(OC)[C@H]8NC8CN76)cc5)cc4)C3=O)N1CC1N[C@@H]12 (stereo partly specified)
- IC50 [1]: 0.062 µg/mL (≈ 0.0743 µM)
- IC50 [3]: 0.06 µg/mL (≈ 0.0719 µM)
- IC50 [4]: 0.064 µg/mL (≈ 0.0767 µM)
- IC50 [5]: 0.14 µg/mL (≈ 0.168 µM)
- IC50 [6]: 0.08 µg/mL (≈ 0.0958 µM)
- IC50 [2]: 0.32 µg/mL (≈ 0.383 µM)
- IC50 [7]: 0.05 µg/mL (≈ 0.0599 µM)
- Mean IC50 [8]: 0.11 µg/mL

SMILES: CO[C@@]12[C@H](COC(N)=O)C3=C(C(=O)C(C)=C(N)C3=O)N1C[C@H]1[C@@H]2N1C(=O)CCC(=O)N1[C@@H]2CN3C4=C(C(=O)C(N)=C(C)C4=O)[C@H](COC(N)=O)[C@]3(OC)[C@@H]21
- IC50 [1]: 0.67 µg/mL (≈ 0.892 µM)
- IC50 [4]: > 1 µg/mL
- IC50 [2]: > 1 µg/mL
